This is an account of results in ChEMBL document CHEMBL4325883, “Non-chelating p-phenylidene-linked bis-imidazoline analogs of known influenza virus endonuclease inhibitors: Synthesis and anti-influenza activity” (Eur J Med Chem, 2019).

Bounds are passed on as bounds.

Data set [1] in a line: Selectivity index, ratio of CC50 for MDCK cells to IC50 for Influenza A virus (A/Puerto Rico/8/34(H1N1)) […] infected in MDCK cells. Type of data set: toxicity, cell-based. The note with it: dog, read-out: Ratio CC50/IC50. In short, it runs like this: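 SI computed as CC50/IC50. CC50 from the MTT assay on MDCK cells (24 h). IC50 is the concentration halving A/PR/8/34 (H1N1) titer in MDCK cells, measured by hemagglutination.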

Data set [2] in a line: Cytotoxicity against MDCK cells after 24 hrs by MTT assay. The conditions noted are these: dog. Type of data set: cell-based, Canis lupus familiaris. In short, it runs like this:
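MDCK cells grown 24 h at 36 °C, 5% CO2 to confluence. Threefold dilutions in MEM added for 24 h. Cells washed twice with saline, then MTT in MEM for 1 h at 36 °C. Formazan dissolved in DMSO, OD read at 540 nm. CC50 (50% cell death) from four-parameter logistic fit.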
In general terms: Formazan colour is commonly taken as a measure of viable cells.

By CC50 is commonly meant the concentration that lowers cell viability or growth by half. A high value points to better tolerance by the cells. `COc1ccc(N2CCN=C2c2ccc(C3=NCCN3c3ccc(OC)cc3)cc2)cc1`: the selectivity ratio in data set [1] is 23. Besides, in data set [2], the midpoint of cytotoxicity, the CC50 at 24 h, lay at 361 µM.

Turning to `Fc1ccc(N2CCN=C2c2ccc(C3=NCCN3c3ccc(F)cc3)cc2)cc1`, the selectivity ratio in data set [1] came out at 12. In data set [2], this molecule showed a CC50 at 24 h of 144 µM.

As for `FC(F)(F)c1ccc(N2CCN=C2c2ccc(C3=NCCN3c3ccc(C(F)(F)F)cn3)cc2)nc1`, in data set [1], the selectivity ratio amounted to 4. For the same molecule, the CC50 at 24 h in data set [2] was 455 µM.

Regarding `c1ccc(N2CCN=C2c2ccc(C3=NCCN3c3ccccc3)cc2)cc1`, in data set [1], the selectivity ratio is over 11. Further, the CC50 at 24 h in data set [2] is over 817 µM.

As to `c1cncc(N2CCN=C2c2ccc(C3=NCCN3c3cccnc3)cc2)c1`, the selectivity ratio in data set [1] was over 12. For the same molecule, the cytotoxic concentration (CC50) at 24 h in data set [2] is over 813 µM.

Take `c1ccc(N2CCN=C2c2ccc(C3=NCCN3c3ccccn3)cc2)nc1`: in data set [1], the selectivity ratio is 4. In data set [2], this molecule returned a CC50 at 24 h of 127 µM.

As for `c1cnc(N2CCN=C2c2ccc(C3=NCCN3c3cnccn3)cc2)cn1`, the CC50 at 24 h in data set [2] is over 809 µM.

With `Clc1ccc(N2CCN=C2c2ccc(C3=NCCN3c3ccc(Cl)cc3)cc2)cc1`, in data set [1], the selectivity ratio was found to be 2. In addition, in data set [2], the midpoint of cytotoxicity, the CC50 at 24 h, lay at 9 µM.

As for `c1ccc(N2CCN=C2c2ccc(C3=NCCN3)cc2)cc1`, the selectivity ratio in data set [1] is over 34. In data set [2], this molecule displayed a CC50 at 24 h of over 1030 µM.

Turning to `COc1ccc(N2CCN=C2c2ccc(C3=NCCN3)cc2)cc1`, the selectivity ratio in data set [1] worked out at 5. Also, the cytotoxic concentration (CC50) at 24 h in data set [2] came out at 224 µM.

As for `Fc1ccc(N2CCN=C2c2ccc(C3=NCCN3)cc2)cc1`, in data set [1], the selectivity ratio was over 15. Moreover, the CC50 at 24 h in data set [2] was over 971 µM.

As to `CC(N)C12CC3CC(CC(C3)C1)C2` (stereo not drawn) [RIMANTADINE], in data set [1], the selectivity ratio stood at 6. Half-maximal cytotoxicity in data set [2] (CC50 at 24 h) was put at 62 µM.
